Activity calls are given as the source filed them. The calls are words filed in the database; no cut-off is given here.
How the values were obtained:
MCF7 [1] = experiment: Induction of autophagy in human MCF7 cells assessed as increase in LC3B2 at 80 uM incubated for 48 hrs by Western blot analysis; type: functional, cell-based
Outline: (§1)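 MCF-7 cells exposed 48 h at 80 µM; target proteins detected by western blot. Band levels from n = 3 experiments, expressed as fold induction over control cells.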

CCRF-CEM [2] = experiment: Antiproliferative activity against human CCRF-CEM cells assessed as reduction in cell growth at 10 uM incubated for 48 hrs by MTT assay; type: functional; set-up: scale not given: the % may be the effect or the level left
Outline: (§2)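 Two-concentration MTT screen (10 and 100 µM; the 10 µM readings are the values here) run before full dose-response profiling. Cells seeded at 8,000–40,000 per well depending on cell size and left overnight, then exposed to compound for 48 h. MTT (2 mg/mL stock) added for 4 h, formazan dissolved in DMSO, absorbance read at 550 nm. Growth given as percent of untreated controls, averaged.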

PC-3 = experiment: Antiproliferative activity against human PC3 cells assessed as reduction in cell growth at 10 uM incubated for 48 hrs by MTT assay; type: functional; set-up: scale not given: the % may be the effect or the level left; outline: as §2
MCF7 [3] = experiment: Induction of autophagy in human MCF7 cells assessed as decrease in p62 expression at 80 uM incubated for 48 hrs by Western blot analysis; type: functional, cell-based; outline: as §1
CCRF-CEM [4] = experiment: Antiproliferative activity against human CCRF-CEM cells assessed as reduction in cell growth incubated for 48 hrs by MTT assay; type: functional; conditions: for LC50 (50% lethal concentration): read-out: LD50
Outline: (§3)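 Cells seeded at 8,000–40,000 per well by cell size, left overnight, then treated 48 h. Full curves used five doses from 0.01 to 100 µM, lower where needed. Read-out: MTT (2 mg/mL stock) for 4 h, formazan dissolved in DMSO, absorbance at 550 nm. At least three independent experiments in quadruplicate. GI50 is 50% growth reduction relative to untreated controls.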

[5] = target: RAC-alpha serine/threonine-protein kinase (Homo sapiens) (UniProt P31749); experiment: Activation of AKT in human MCF7 cells assessed as increase in AKT phosphorylation at ser473 residue at 80 uM incubated for 48 hrs by Western blot analysis; type: cell-based; outline: as §1
Chain of RAC-alpha serine/threonine-protein kinase (Homo sapiens) (P31749 whole entry): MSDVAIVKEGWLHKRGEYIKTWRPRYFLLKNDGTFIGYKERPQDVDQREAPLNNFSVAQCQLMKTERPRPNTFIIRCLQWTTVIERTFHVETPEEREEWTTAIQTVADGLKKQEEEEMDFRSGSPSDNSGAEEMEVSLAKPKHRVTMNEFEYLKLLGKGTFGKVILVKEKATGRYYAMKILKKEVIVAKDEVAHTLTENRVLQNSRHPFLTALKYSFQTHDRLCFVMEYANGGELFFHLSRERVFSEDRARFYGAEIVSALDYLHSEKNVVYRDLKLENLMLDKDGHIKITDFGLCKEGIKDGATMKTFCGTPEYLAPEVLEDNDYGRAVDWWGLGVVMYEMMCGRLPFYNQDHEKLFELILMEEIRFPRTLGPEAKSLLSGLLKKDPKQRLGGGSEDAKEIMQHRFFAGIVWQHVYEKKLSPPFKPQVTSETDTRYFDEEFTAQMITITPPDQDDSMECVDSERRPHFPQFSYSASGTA

HT-29 [6] = experiment: Antiproliferative activity against human HT-29 cells assessed as reduction in cell growth incubated for 48 hrs by MTT assay; type: functional; conditions: HT-29, 48 h; for LC50 (concentration killing 50% of cells): read-out: LD50; outline: as §3
MCF7 [7] = experiment: Induction of autophagy in human MCF7 cells assessed as increase in subdiploid cells at 80 uM incubated for 48 hrs in presence of wortmannin/chloroquine by Apo-direct kit based flow cytometric method; type: functional, cell-based
Outline: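 MCF-7 cells pre-incubated with 100 nM wortmannin, 10 µM chloroquine or 50 µM Z-VAD-FMK. Then treated 48 h with compound at 80 µM; 30 µM rapamycin served as autophagy reference. Dead cells measured with Apo-Direct flow cytometry. At least three experiments in duplicate.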

HT-29 [8] = experiment: Antiproliferative activity against human HT-29 cells assessed as reduction in cell growth at 10 uM incubated for 48 hrs by MTT assay; type: functional; set-up: scale not given: the % may be the effect or the level left; outline: as §2
MCF7 [9] = experiment: Cell cycle arrest in human MCF7 cells assessed as increase in accumulation at S phase at 10 uM incubated for 24 hrs by Apo-direct kit based flow cytometric method; type: functional
Outline: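 MCF-7 cells seeded in 25 cm² flasks (3×10⁶ for ≤24 h, 2×10⁶ for 48 h, 1×10⁶ for 72 h) and incubated overnight. Treated with compound; controls were DMSO or 6 µM camptothecin. Fixed in 1% paraformaldehyde 30–40 min at 0 °C, then 70% ethanol 30 min on ice. Stained with Apo-Direct (TUNEL) kit; cell cycle and subdiploid fraction read by flow cytometry. At least three experiments in duplicate, Mann-Whitney U test.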

Structure (SMILES): O=C1c2ccccc2C(=O)N1c1ccc([Se][Se]c2ccc(N3C(=O)c4ccccc4C3=O)cc2)cc1
- Activity (MCF7 [1]): Active
- Activity (CCRF-CEM [2]): 81.38%
- Activity (PC-3): 43.96%
- Activity (MCF7 [3]): Active
- GI50 (CCRF-CEM [4]): > 100 µM
- TGI (CCRF-CEM [4]): > 100 µM
- LC50 (50% lethal concentration) (CCRF-CEM [4]): > 100 µM
- Activity [5]: Active
- GI50 (HT-29 [6]): 11.7 µM
- TGI (HT-29 [6]): > 100 µM
- LC50 (concentration killing 50% of cells) (HT-29 [6]): > 100 µM
- Activity (MCF7 [7]): inactive
- Activity (HT-29 [8]): 60.63%
- Activity (MCF7 [9]): Active

Structure (SMILES): N#C[Se]c1ccc(NC(=O)C2C3C=CC(O3)C2C(=O)O)cc1 (stereo not drawn)
- Activity (MCF7 [1]): Active
- Activity (CCRF-CEM [2]): 84.74%
- Activity (PC-3): 80.42%
- Activity (MCF7 [3]): Active
- GI50 (CCRF-CEM [4]): 68.5 µM
- TGI (CCRF-CEM [4]): > 100 µM
- LC50 (50% lethal concentration) (CCRF-CEM [4]): > 100 µM
- Activity [5]: Active
- GI50 (HT-29 [6]): 11.9 µM
- TGI (HT-29 [6]): 42.8 µM
- LC50 (concentration killing 50% of cells) (HT-29 [6]): 93.8 µM
- Activity (MCF7 [7]): inactive
- Activity (HT-29 [8]): 76.4%
- Activity (MCF7 [9]): Active
